From ChEMBL document CHEMBL5214934, “A simplified analog of debromoaplysiatoxin lacking the B-ring of spiroketal moiety retains protein kinase C-binding and antiproliferative activities” (Bioorg Med Chem, 2022)
Activity calls are given as the source filed them. The rule behind the calls is not given here.

Columns and labels:
Homo sapiens = organism: Homo sapiens; experiment: Ratio Ki for inhibition of [3H]-PDBu binding to PKCalpha C1A domain (unknown origin) to Ki for inhibition of [3H]-PDBu binding to PKCdelta C1B domain (unknown origin)
[1] = target: Protein kinase C delta type (Homo sapiens, UniProt Q05655); experiment: Inhibition of [3H]-PDBu binding to PKCdelta C1B domain (unknown origin) by competitive binding assay
In short: (§1)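 Synthetic PKCα-C1A (40 nM) or PKCδ-C1B (13.8 nM) peptide in 50 mM Tris-maleate (pH 7.4 at 4 °C). Mixture contained 20 nM [3H]PDBu (13.92 Ci/mmol), 50 µg/mL dioleoylphosphatidylserine, 3 mg/mL bovine γ-globulin and graded ligand. IC50 by logit analysis; Ki by Goldstein–Barrett equation from IC50 and [3H]PDBu Kd. Two independent experiments, triplicates each; log-scale mean with 95% CI.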

[2] = target: Protein kinase C alpha type (Homo sapiens, UniProt P17252); experiment: Inhibition of [3H]-PDBu binding to PKCalpha C1A domain (unknown origin) by competitive binding assay; in short: as §1
MKN-45 = experiment: Antiproliferative activity against human MKN-45 cells after 48 hrs by SRB assay; assay type: functional
In short: (§2)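 Part of a 39-line human cancer cell panel. Cells plated in RPMI 1640 with 5% FBS and left to attach overnight, then exposed to compound at 10^-8 to 10^-4 M for 48 h. Growth measured by sulforhodamine B staining, absorbance at 525 nm, with a time-0 reading. % growth calculated against control from duplicate points. GI50 is the concentration giving 50% growth inhibition versus untreated control.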

NCI-H460 = experiment: Antiproliferative activity against human NCI-H460 cells after 48 hrs by SRB assay; assay type: functional; in short: as §2
HCC 2998 = experiment: Antiproliferative activity against human HCC 2998 cells after 48 hrs by SRB assay; assay type: functional; settings: HCC 2998, read-out: pGI50 (converted); in short: as §2
OVCAR-5 = experiment: Antiproliferative activity against human OVCAR-5 cells after 48 hrs by SRB assay; assay type: functional; settings: OVCAR-5, read-out: pGI50 (converted); in short: as §2
SF-295 = experiment: Antiproliferative activity against human SF-295 cells after 48 hrs by SRB assay; assay type: functional; settings: SF-295, read-out: pGI50 (converted); in short: as §2
A549 = experiment: Antiproliferative activity against human A549 cells after 48 hrs by SRB assay; assay type: functional; settings: A549, read-out: pGI50 (converted); in short: as §2
[3] = Antiproliferative activity against human HBC4 cells after 48 hrs by SRB assay; assay type: functional; settings: HBC4, read-out: pGI50 (converted); in short: as §2
MDA-MB-231 = experiment: Antiproliferative activity against human MDA-MB-231 cells after 48 hrs by SRB assay; assay type: functional; settings: MDA-MB-231, read-out: pGI50 (converted); in short: as §2
St-4 = experiment: Antiproliferative activity against human St-4 cells after 48 hrs by SRB assay; assay type: functional; settings: St-4, read-out: pGI50 (converted); in short: as §2
DMS-273 = experiment: Antiproliferative activity against human DMS-273 cells after 48 hrs by SRB assay; assay type: functional; settings: DMS-273, read-out: pGI50 (converted); in short: as §2

Sequence of Protein kinase C delta type (Q05655 whole entry, the tested form may be a part): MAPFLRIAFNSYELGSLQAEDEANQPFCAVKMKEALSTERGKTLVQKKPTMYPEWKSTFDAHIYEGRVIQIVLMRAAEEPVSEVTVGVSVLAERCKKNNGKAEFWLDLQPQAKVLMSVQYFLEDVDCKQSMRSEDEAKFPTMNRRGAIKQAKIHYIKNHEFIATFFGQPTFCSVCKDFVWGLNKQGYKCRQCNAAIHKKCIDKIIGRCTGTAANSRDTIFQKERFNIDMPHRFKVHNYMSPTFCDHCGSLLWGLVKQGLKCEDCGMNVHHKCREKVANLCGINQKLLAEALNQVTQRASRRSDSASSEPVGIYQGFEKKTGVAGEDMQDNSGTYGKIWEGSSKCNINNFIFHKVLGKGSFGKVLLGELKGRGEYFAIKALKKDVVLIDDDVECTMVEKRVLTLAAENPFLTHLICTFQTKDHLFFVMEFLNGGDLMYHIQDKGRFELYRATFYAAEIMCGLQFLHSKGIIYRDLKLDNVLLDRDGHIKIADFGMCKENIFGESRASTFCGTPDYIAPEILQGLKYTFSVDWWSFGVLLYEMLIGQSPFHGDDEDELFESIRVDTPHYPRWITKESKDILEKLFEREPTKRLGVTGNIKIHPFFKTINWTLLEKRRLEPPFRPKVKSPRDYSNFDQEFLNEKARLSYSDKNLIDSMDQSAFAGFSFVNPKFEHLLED

SMILES: CC(C)[C@@]12C[C@@H](C[C@@H](CCCCc3ccccc3)O1)OC(=O)C[C@H](CO)OC(=O)CCO2
- Ratio Ki (Homo sapiens): 0.8
- Ki [1]: 0.13 µM
- Ki [2]: 0.1 µM
- Activity (MKN-45): Active
- Activity (NCI-H460): Active

SMILES: CC1(C)CC[C@@H]2CC(=O)O[C@@H](CO)CC(=O)O[C@@H]3C[C@@H](CCCCc4ccccc4)O[C@@]1(C3)O2
- Ratio Ki (Homo sapiens): 12

SMILES: CC1(C)CC[C@@H]2CC(=O)O[C@@H](CO)CC(=O)O[C@H](CCCCCCc3ccccc3)C[C@@H]1O2
- GI50 (HCC 2998): < 10 µM
- GI50 (OVCAR-5): < 10 µM
- Ratio Ki (Homo sapiens): 5.2
- GI50 (SF-295): < 10 µM
- GI50 (A549): < 10 µM
- Ki [1]: 0.017 µM
- Ki [2]: 0.088 µM
- GI50 [3]: < 10 µM
- GI50 (MKN-45; MKN-45, read-out: pGI50 (converted)): < 10 µM
- GI50 (MDA-MB-231): < 10 µM
- GI50 (NCI-H460; NCI-H460, read-out: pGI50 (converted)): < 10 µM
- GI50 (St-4): < 10 µM
- GI50 (DMS-273): < 10 µM
